In ChEMBL document CHEMBL4513216, “Probing the Open Global Health Chemical Diversity Library for Multistage-Active Starting Points for Next-Generation Antimalarials” (ACS Infect Dis, 2020):

Assay: Toxicity liver stage against HepG2, at 10uM
Type: cell-based
Design: test concentration 10 uM, cell line HepG2-A16-CD81EGFP
Conditions: human, HepG2-A16-CD81EGFP cells; read-out: INHIBITION
Procedure, shortened: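 Uninfected HepG2-A16-CD81EGFP cells, 3 × 10^3 per well, 1536-well, plated on prespotted compound at 10 μM final, parasite-free screening media added to match infected plates; puromycin 10 μM positive, DMSO 0.5% negative; run in parallel with 48 h PbLuc assay at 37 °C, 5% CO2; viability by CellTiter-Glo luminescence, normalized to controls.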

| SMILES | cytotoxicity at 10 µM [%] |
| --- | --- |
| O=C1CC(N2CCN(c3ccc(O)cc3)CC2)C(=O)N1Cc1cccs1 (stereo not drawn) | 5.77 |
| CC(C)(CO)Nc1c(NCc2ccncc2)c(=O)c1=O | -3.97 |
| CC(C)CC(=O)Nc1ccc2c(c1)ncn2CC(=O)NCCN(C)C | -7.58 |
| COc1ccc(C(=O)Nc2n[nH]c(C3CCCO3)n2)cc1 (stereo not drawn) | -2.46 |
| Cc1ccc(-c2csc3c(=O)[nH]c(N4CCCC(C(=O)O)C4)nc23)cc1 (stereo not drawn) | -68 |
| CSCC(C)(O)CNS(=O)(=O)c1cccc(C)c1 (stereo not drawn) | -2.85 |
| CCOc1ccccc1C(=O)NCCc1ccoc1 | 8.54 |
| Cc1nc(N2CCN(C(=O)c3cccnc3)CC2)cc(-n2cccc2)n1 | -5.19 |
| O=C(CN1C(=O)CCC1=O)N1CCOC2(CCOCC2)C1 | 4.1 |
| COCCNc1c(C#N)c2c(c3nncn13)CN(C)CC2 | 6.83 |
| CC(=O)CSc1nnc2n1N=CN(c1cccc(Cl)c1)C2 | 1.05 |
| CCOC1Sc2nnc(C)n2N=C1c1ccc(F)cc1 (stereo not drawn) | 4.48 |
| CCOC(=O)CCC(=O)N1CCC(Oc2ccc(C(F)(F)F)cn2)CC1 | 11.6 |
| Cc1nc2c(N(C)Cc3ccnn3C)nc(N)nc2n1C | -7.42 |
| CCn1ncc(S(=O)(=O)NC(C)c2cc(OC)ccc2OC)c1C (stereo not drawn) | -4.48 |
| O=C(NCC1CCCO1)c1cc(Sc2ncccn2)ccn1 (stereo not drawn) | -17.2 |
| CSCc1cccc(S(=O)(=O)N2CCC(C)CC2)c1 | 13.1 |
| CCOCCCNC(=O)c1cc(C)nc(N2CCCC2)n1 | 1.11 |
| Cc1cncc(CN2CC[C@@](O)(CNC(=O)c3c[nH]cn3)[C@H](O)C2)c1 | -1.68 |
| CCc1cc(O)n2nc(C3CCN(C(=O)c4ccncc4)CC3)cc2n1 | 3.51 |
| COC(=O)c1cccc(C2CNCCN2C)c1 (stereo not drawn) | 0.5 |
| N[C@@H]1CCCN(C(=O)Cc2c[nH]c3ccccc23)[C@H]1c1ccccc1F | 7.45 |
| O=C(O)c1ccc(CN2CCCC(Cc3ccn[nH]3)C2)cc1 (stereo not drawn) | -6.08 |

| SMILES | cytotoxicity at 10 µM [%] |
| --- | --- |
| CCOCCN1CCC(c2cnccn2)CC1 | 5.8 |
| COCCN1CCCC1c1ccnc(-c2ccccc2)n1 (stereo not drawn) | 1.09 |
| CC(C)c1nc(O)c2nnn(C[C@H]3CCCN(Cc4ccsc4)C3)c2n1 | 1.8 |
| Cc1nc(C2CCN(c3ccccc3)CC2)no1 | -28.4 |
| Cc1noc(C)c1-c1cncc(C2CCCN2Cc2c[nH]cn2)n1 (stereo not drawn) | -12.4 |
| Cc1ccc(O)c(CN2CCc3nc(-c4cccnc4)nc(O)c3C2)c1 | 5.19 |
| Cc1nc(CCC(=O)NCC(N)=O)cc(C2CCNCC2)n1 | -3.03 |
| O=S(=O)(N1CCOCC1)N1CCC(Oc2cnccn2)CC1 | -23.3 |
| c1cc2nccc(CC3CCCN(Cc4ncc[nH]4)CC3)c2cn1 (stereo not drawn) | -2.06 |
| Cc1cnn(CC(C)NCc2ccc(C#N)cc2)c1 (stereo not drawn) | -11.8 |
| CC(c1ccncc1)N(C)S(C)(=O)=O (stereo not drawn) | 1.18 |
| CN1CCOC(C(=O)Nc2nc(-c3ccc4c(c3)CCC4)n[nH]2)C1 (stereo not drawn) | -7.53 |
| Cc1noc(CNc2ccc(CC(=O)N3CCSCC3)cc2)n1 | -2.29 |
| CCNC(=O)NC(C)(C)C(=O)NCCc1csc2ccccc12 | -15.5 |
| Cc1sc(C(=O)NS(C)(=O)=O)cc1-c1ccc(F)cc1 | 2.53 |
| COCCCN1Cc2cccc(NC(=O)c3cc(F)ccc3F)c2C1 | -1.74 |
| c1ncc2c(n1)CN(c1ncnc3[nH]ccc13)CC2 | -4.28 |
| O=C(NCc1ccnc(OCC2CC2)c1)C1COc2ccccc2O1 (stereo not drawn) | -3.88 |
| CC(C)N(C)C(=O)c1ccc(CNc2cncc(Cl)n2)cc1 | 2.87 |
| Nc1cc2c(nn1)CCN(C(=O)CCc1ccc3c(c1)OCO3)C2 | 3.23 |
| CC(C(=O)N1CCC(Cc2ccc(F)cc2)CC1)n1ccnc1 (stereo not drawn) | 4.57 |
| CS(=O)(=O)NC1CCCN(c2ccc(C#N)cn2)C1 (stereo not drawn) | -12.7 |
| Cc1cc(CNC(=O)NCCOc2ccc(F)c(F)c2)on1 | 16.3 |

| SMILES | cytotoxicity at 10 µM [%] |
| --- | --- |
| CC(C)C(=O)NCc1ccnc(Oc2ccc(F)cc2)c1 | 6.06 |
| CCN1CCN(C(=O)NCc2ccccc2Cn2cncn2)CC1 | 0.663 |
| CC(C)S(=O)(=O)NCC1CCCN(C(=O)c2ccc(Cl)cc2)C1 (stereo not drawn) | -3.44 |
| CCc1cc(CNC(=O)N2CCN(c3nc(C)c(C)s3)CC2)on1 | -11.6 |
| O=C(NCCCOC1CCOC1)NC(C1CC1)C1CC1 (stereo not drawn) | -5.36 |
| COCCn1cc(NCc2c[nH]nc2C(C)(C)C)cn1 | -2.35 |
| CCc1sc(-c2nnc(CNC(C)Cn3cc(C)cn3)o2)cc1C (stereo not drawn) | 0.493 |
| Cc1noc(C)c1CSc1nc(=O)ccn1C(C)C | 5.95 |
| CCOc1ccc(NC(C)C(=O)Nc2cc(C)no2)cc1 (stereo not drawn) | 7.04 |
| COc1cc(CN(C)CCc2ccncc2)c(SC)cc1OC | -2.92 |
| Cc1nc(CN2CCc3cncnc3C2)oc1C | -12 |
| CCc1nnc(C(C)N2CCCN(C(=O)Oc3ccccc3)CC2)o1 (stereo not drawn) | 2.79 |
| O=S(=O)(C1CC1)N1CCC2(CCCN(Cc3ccccn3)C2)CC1 | 5.97 |
| c1cc(-c2nnn3c2COC(CNCc2nccs2)C3)ccn1 (stereo not drawn) | 1.94 |
| CCOCC(=O)N1CCC(c2nccn2Cc2cscn2)CC1 | -5.58 |
| CCc1ccc(CN(CC)Cc2ccc(S(=O)(=O)NC)cc2)cc1 | -8.55 |
| Cc1nn2c(N3CCC(C#N)CC3)cc(-c3ccccc3)nc2c1C | -8.6 |
| CCc1nc(NC2CCCN(C(=O)c3cccs3)C2)c2cnn(C)c2n1 (stereo not drawn) | 13.9 |
| CC(=O)N[C@@H]1CN(Cc2ccco2)C[C@H]1c1ccc(C)o1 | -3.33 |
| Cn1nnnc1SCCNC(=O)CC1CCc2ccccc21 (stereo not drawn) | -2.49 |
| CC(C)[C@@H]1CN(S(=O)(=O)Cc2ccccc2)C[C@H]1NS(=O)(=O)N(C)C | -0.625 |
| COCCN(C)CCN1CC2(CCN(C3CCOC3)CC2)OC1=O (stereo not drawn) | 4.63 |
| Cc1nonc1C1CCCN1C(=O)CCc1cc2n(n1)CCCNC2 (stereo not drawn) | -5.65 |

| SMILES | cytotoxicity at 10 µM [%] |
| --- | --- |
| CCC(C)N(Cc1cccnc1)C(=O)c1ccc(OC)cc1O (stereo not drawn) | 8.65 |
| CSc1ccccc1CCC1CCS(=O)(=O)C1 (stereo not drawn) | 3.75 |
| N#Cc1cccc(C(=O)N2C[C@H](CO)C[C@H](CN3CCCC3)C2)c1 | -1.04 |
| CC(=O)c1ccc(C(=O)N2C[C@@H](CN3CCCC3)[C@@H](CO)C2)cc1 | -0.434 |
| CCc1cc(C(=O)N2CCC(C3CCN(c4ncccn4)CC3)C2)on1 (stereo not drawn) | 2.25 |
| CCCc1nnc(NC2CCN(Cc3ccc(F)c(F)c3)CC2)o1 | -1.48 |
| COc1ccc(-c2n[nH]cc2CN(C)Cc2nonc2C)c(F)c1 | -6.46 |
| CCn1cnnc1CCNc1nc(C)cc(C)c1C#N | 2.56 |
| CCOc1ccc2[nH]c(=O)c(CN3CCCC3c3ccccn3)cc2c1 (stereo not drawn) | -7.04 |
| Cc1ccc(-c2nccn2-c2ccc(OC3CCN(C)CC3)cc2)o1 | -10.4 |
| CNC(=O)c1cc(OC)c(OC)cc1N(C)S(C)(=O)=O | -5.58 |
| COC(=O)CN1CCCn2nc(CCC(=O)N3CCCC3)cc2C1 | -204 |
| CCC(NC(=O)C1CCN(S(C)(=O)=O)CC1)c1ccc(C)cc1 (stereo not drawn) | -5.85 |
| CC(C)(CNC1CCCN(Cc2ccccn2)C1)CN1CCOCC1 (stereo not drawn) | 5.91 |
| Cc1cc(C)n(-c2ccccc2NC(=O)NCCS(=O)(=O)CC(C)C)n1 | -3.92 |
| CCCNCc1cc2c(C)cc(C)cc2n2c(=O)n(C)nc12 | -3.09 |
| Nc1cc(CCC2CN(Cc3ccc(C(=O)O)cc3)CCO2)ccn1 (stereo not drawn) | 6.98 |
| CC(C)c1ccc(OCCNC(=O)CN2CCN(C)CC2C)cc1 (stereo not drawn) | -13.2 |
| CCn1ccnc1CN1CCCN(C(=O)c2cc(C)nn2CC)CC1 | -5.89 |
| COCCOc1cccc(CNCc2c(C)nn(C)c2N(C)C)c1 | -7.19 |
| Cc1nc(C)n(CC2CCCN2Cc2nc(-c3ccccn3)no2)n1 (stereo not drawn) | -9.48 |
| COC(=O)c1ccc(N2CCN(CCN3CCOCC3)C(C)C2)cc1 (stereo not drawn) | -13.6 |
| NC(=O)Cc1ccc(NC(=O)C2CCOCC2)cc1 | -1.2 |

| SMILES | cytotoxicity at 10 µM [%] |
| --- | --- |
| CC1CN(CC(=O)Nc2nncs2)CCN1c1nccs1 (stereo not drawn) | -15.7 |
| Cc1nn(C)c(C)c1C1CCCN1Cc1nc(-c2ccco2)oc1C (stereo not drawn) | -4.27 |
| Cc1ccc(-n2nnc(C(=O)NS(C)(=O)=O)c2C2CC2)cc1 | -13.9 |
| c1csc(-c2nc(CNC3CCc4ncnn4C3)cs2)c1 (stereo not drawn) | 2.07 |
| O=C(Nc1nccs1)NC1CCN(Cc2ccccc2)C1 (stereo not drawn) | -9.93 |
| CCc1nc(C2CCCN2C(=O)c2ncoc2CC)no1 (stereo not drawn) | -12.8 |
| Cc1ncsc1C(=O)N(C)Cc1cccc(Cl)c1 | -1.27 |
| CC(C)c1nnc2n1CCN(C(=O)CN1Cc3ccccc3C1=O)C2 | -1.81 |
| CCOC(=O)CN1CCC(C(=O)c2cc(F)ccc2F)CC1 | -8.11 |
| COc1ccc(CNC(=O)N(Cc2ccc(F)cc2F)C2CC2)cn1 | -6.67 |
| CCN(CC1CCCO1)C(=O)Nc1cc(OC)c(OC)cc1C (stereo not drawn) | -10.9 |
| O=C(C1CCC1)N1CCN(c2snc3ccccc23)CC1 | 11.2 |
| Cc1csc(N2CCCN(Cc3noc(C)n3)CC2)n1 | -4.26 |
| CCOc1cc(C)ccc1NC(=O)N(C)Cc1cnn(C)c1 | -7.15 |
| CN(Cc1ccsc1)C(=O)CN1CCOC(Cn2cccn2)C1 (stereo not drawn) | -14.7 |
| c1cc(CC2CCCNC2)nc(NCCc2cnccn2)c1 (stereo not drawn) | 3.64 |
| CNC(=O)c1ccc2c(c1)C1(CCN(CC(C)C)CC1)C(=O)N2 | -2.56 |
| CC(C)OCc1nn(C)c2c1CCN(CC1CC1)C2 | 4.91 |
| Fc1ccccc1OCCc1cc(C2CNCCO2)n[nH]1 (stereo not drawn) | -2.16 |
| CC(C)CS(=O)(=O)N1C[C@@H]2C[C@H](C(=O)N3CCCC3)[C@H](C1)O2 | 17 |
| CC(C)=CCN1C[C@@H]2CC[C@H]1CN(C(=O)c1ccc3c(c1)OCO3)C2 | -0.988 |
